Hits are enriched below; roughly 2.3% of the tested compounds scored in any of these assays.
DDE Tn6 FP inh – DD(E)-Tn6 binding inhibition, primary FP screen; P02675; actives 0.21% (n = 370,000); Fibrin DD(E) TRITC-Tn6 fluorescence polarization displacement; inhibition, % at 8.3 µM;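 active = inhibition above a per-campaign cutoff: mean of compounds within control limits plus 3 SD, cut at about 15% in these data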;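 also: 0% = median of all compound wells on the plate and 100% = blocking peptide control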
ADAM17 inh – inhibits human ADAM17; P78536; recombinant ADAM17, EDANS/DABCYL FRET peptide cleavage; inhibition, % at 6.95 µM; actives 0.83% (n = 370,000); AID 720648;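 active = inhibition above the mean of compounds lying between control limits plus 3 SD, set per campaign, cut at about 8.5% in these data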;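 also: 0% = DMSO-only wells as the low control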
ADAM10 inh – inhibitors of human ADAM10. O14672. recombinant ADAM10, EDANS/DABCYL FRET peptide cleavage, 3 h. inhibition, % at 7 µM. actives 0.62% (n = 370,000). AID 720582;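 active = inhibition above a per-campaign cutoff equal to the mean of compounds falling between control-based bounds plus 3 SD, cut at about 20% in these data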;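 also: 0% = DMSO wells while the 100% control is not disclosed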
Tn7 DDE FP – disrupts Tn7 cyclic peptide binding to fibrin D-Dimer-E complex; P02675; AID 720508; actives 0.13% (n = 370,000); inhibition, % at 8.3 µM; FP displacement of FITC-Tn7 peptide from fibrin DD(E); 0% = median of compound wells per plate;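 active = inhibition above the mean of compounds falling within the control limits plus 3 SD of them, cut at about 14% in these data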;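 also: 0% = plate median of compound wells and 100% = 10 µM Aha-Tn7 peptide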
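assay system = human clot-derived fibrin DD(E) complex | quantity = Fibrin-DD(E) at 2 µM final | timing = 10 min preincubation, 3 h with tracer, room temperature | signal = fluorescence polarization | measure = percent inhibition | benchmarks = high control wells with 10 µM unlabelled Aha-Tn7 peptide (full inhibition) | replicates = singlicate testing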
PLC-beta3 inh – blocks human PLC-beta3 enzyme activity | AID 720704 | Purified PLC-beta3, fluorogenic substrate, fluorescence | inhibition, % at 12.2 µM | actives 0.18% (n = 370,000); in the data active = inhibition above about 11%;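 also: 0% = median of compound wells on plate and 100% = full blocker control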
PLC-gamma1 inh – blocks human PLC-gamma1 enzyme activity; P19174; purified PLC-gamma1, fluorogenic substrate, fluorescence; inhibition, % at 12.2 µM; actives 0.84% (n = 370,000); AID 720700; in the data active = inhibition above about 9.5%
ADAM10 confirm – confirmation of inhibitors of human ADAM10 | AID 743208 | actives 1% (n = 2,100) | ADAM10 QFRET peptide cleavage, EDANS fluorescence | shares compounds with ADAM10 inh | inhibition, % at 6.95 µM;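 active = inhibition above about 20% chosen separately for each screening run, limit read from the data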;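 also: 0% = DMSO wells and 100% = marimastat wells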
ADAM17 counter – ADAM17 inhibition, counter-screen for ADAM10 exosite hits; AID 743214; actives 0.5% (n = 2,100); inhibition, % at 6.95 µM; shares compounds with ADAM10 inh; ADAM17 QFRET peptide cleavage, EDANS fluorescence;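 active = mean triplicate inhibition above the solvent-only control wells' mean plus 3 SD, cut at about 12% in these data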;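 also: 0% = DMSO wells and 100% = marimastat wells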
* = called active by the depositor; x = no result given.

SMILES	DDE Tn6 FP inh	ADAM17 inh	ADAM10 inh	Tn7 DDE FP	PLC-beta3 inh	PLC-gamma1 inh	ADAM10 confirm	ADAM17 counter
Cc1[nH]n(-c2ccc([N+](=O)[O-])cc2)c(=O)c1C=NCCN1CCN(C(=O)c2ccccc2)CC1	-6.0	8.2	20.5*	-1.5	0.0	8.5	1.9	-0.6
CC1(Cc2ccc(Cl)c(Cl)c2)C(=O)Nc2ccc(S(=O)(=O)NC3CCCCC3)cc21 (centres undefined)	1.7	7.7	20.2*	-5.7	0.9	0.7	12.9	3.4
O=C(NC(=S)NCc1ccccc1)c1cccc(Cl)c1	-2.2	8.3	20.5*	-3.3	4.4	4.6	5.6	1.5
CCOC(=O)c1ccc(NC(=S)NC(=O)c2cncc(Br)c2)cc1	-8.0	-2.5	75.2*	4.8	2.8	1.0	0.3	-0.4
O=C(Nc1ccc(S(=O)(=O)Nc2nccs2)cc1)/C(=C/c1ccccc1Cl)NC(=O)c1ccccc1	-2.4	7.6	31.5*	7.9	-3.9	1.9	0.8	-0.3
CC(O)(c1cccc(F)c1)c1nc(-c2ccccc2)cs1 (centres undefined)	10.9	0.6	6.3	2.5	-1.0	-0.3	x	x
C[C@H]1CCC[C@@]2(O[C@@H](CCO)C[C@H](O)[C@H]2O)O1	3.5	-7.7	83.3*	7.1	0.9	-1.4	0.5	0.0
O=C(O)c1cccc(NC(=S)NC(NC(=O)c2ccco2)C(Cl)(Cl)Cl)c1 (centres undefined)	-1.2	-2.5	-13.1	9.4	-6.6	5.2	x	x
CC(=O)c1cc(-c2cc(C(=O)O)cc([N+](=O)[O-])c2)c(=O)n2c1CCC2	3.5	2.8	-0.4	-0.6	4.8	5.1	x	x
O=C(Nc1ccc(S(=O)(=O)Nc2nccs2)cc1)c1cc(-c2ccccc2)nc2ccccc12	-7.6	8.3	26.6*	4.3	-0.3	1.6	9.1	2.0
COc1cccc(NC(=S)NC(Cc2ccccc2)c2ccccc2)c1 (centres undefined)	-12.5	7.4	20.5*	-3.6	4.8	0.9	6.0	1.5
CCN1C[C@@H]2[C@@H]3C(=O)N(Cc4ccccc4)C(=O)[C@@H]3[C@](C)(C1=O)N2C(=O)c1ccc(Cl)cc1	3.0	-2.2	-3.5	5.3	1.0	-0.1	x	x
O=C(CN(C1CC1)S(=O)(=O)c1ccc(S(=O)(=O)NC2CCCCC2)cc1)Nc1ccccc1	-9.3	5.4	10.2	-11.9	3.7	2.0	x	x
Cn1c(=O)c2c(nc(N3CCCCC3)n2CC(O)COc2ccccc2)n(C)c1=O (centres undefined)	1.1	-0.1	20.6*	-2.8	-1.0	4.1	-0.6	-0.2
CC(=O)Nc1ccc(NC(=O)c2cc(-c3cc(F)ccc3OCC3CCCO3)n[nH]2)cc1 (centres undefined)	1.2	-3.5	-4.8	3.7	1.8	-0.5	x	x
Cc1ccc(C)c(OCC(=O)Nc2ccc3c(c2)OCO3)c1C	-5.9	7.4	20.5*	-9.6	-1.0	11.6*	1.0	0.5
O=C(Nc1ccc2c(c1)N(Cc1ccccc1)C(=O)c1ccccc1S2)NC1CC1	-4.1	6.8	21.3*	3.8	3.6	-2.4	3.6	1.0
O=C(Nc1cccnc1)C1CCCN(S(=O)(=O)c2ccccc2)C1 (centres undefined)	1.2	-2.7	5.9	-2.8	3.0	2.1	x	x
CC1(C)CC(=O)C=C(c2ccc(COC(=O)C(c3ccccc3)c3ccccc3)cc2)C1=O	-0.9	5.6	20.1*	10.1	2.1	1.6	3.3	0.5
CCOc1ccc(NC(=S)NC(=O)c2cncc(Br)c2)cc1	-0.1	7.5	6.8	-10.5	5.1	7.8	x	x
Cc1nc2ccccc2n1Cc1ccc(Cl)cc1	-1.2	-1.4	-4.2	4.0	-4.7	0.0	x	x
